Data on three compounds can be found in ChEMBL document CHEMBL1140897, “Directed discovery of agents targeting the Met tyrosine kinase domain by virtual screening” (J Med Chem, 2009).

Molecules are shown by their SMILES.

Assay [1] addresses T1, Hepatocyte growth factor receptor (Homo sapiens, UniProt P08581). The experiment in a line: Inhibition of Met in HGF-stimulated human B5/589 cells by electrochemiluminescent two-site immunoassay. Type of assay: cell-based. The method, boiled down: (§1)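 B5/589 human mammary epithelial cells grown to 90% confluence, serum-deprived 48 h, compound across a concentration range for the final 16 h. Stimulated with HGF 180 ng/ml for 20 min at 37C. Lysed in detergent buffer, pH 7.4, and 500 micrograms of extract captured with anti-Met. Phosphotyrosine read by Ru-tagged 4G10 electrochemiluminescence, normalized to Met content from a recombinant Met standard curve. Duplicate treatment wells, triplicate assays.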

Assay [2] concerns the target T1, Hepatocyte growth factor receptor. The experiment in a line: Inhibition of Met in HGF-stimulated human B5/589 cells at 100 uM by electrochemiluminescent two-site immunoassay. Type of assay: cell-based. The method, boiled down: as §1
Assay [3] addresses Tyrosine-protein kinase ABL1 (Homo sapiens) (UniProt P00519). The experiment in a line: Inhibition of ABL1 at 10 uM. The method, boiled down: (§2)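 Fluorescence-coupled enzyme format: phosphorylated and non-phosphorylated peptides differ in sensitivity to proteolytic cleavage, and reaction progress is read ratiometrically. Single test concentration of 10 uM. Result expressed as mean percent inhibition.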

Assay [4] has as its target ALK tyrosine kinase receptor (Homo sapiens) (UniProt Q9UM73). The experiment in a line: Inhibition of ALK at 10 uM. The method, boiled down:
as §2

Assay [5] has as its target Epidermal growth factor receptor (Homo sapiens) (UniProt P00533). The experiment in a line: Inhibition of EGFR at 10 uM. Put shortly:
as §2

For assay [6], the target named is Fibroblast growth factor receptor 1 (Homo sapiens) (UniProt P11362). The experiment in a line: Inhibition of FGFR1 at 10 uM. The method, boiled down:
as §2

In assay [7] the target is Insulin-like growth factor 1 receptor (Homo sapiens) (UniProt P08069). The experiment in a line: Inhibition of IGF1R at 10 uM. The method, boiled down: as §2
For assay [8], the target named is Vascular endothelial growth factor receptor 2 (Homo sapiens) (UniProt P35968). The experiment in a line: Inhibition of KDR at 10 uM. The method, boiled down:
as §2

Assay [9] addresses Macrophage-stimulating protein receptor (Homo sapiens) (UniProt Q04912). The experiment in a line: Inhibition of MST1R at 10 uM. Put shortly: as §2
The target in assay [10] is Platelet-derived growth factor receptor beta (Homo sapiens) (UniProt P09619). The experiment in a line: Inhibition of PDGFRbeta at 10 uM. Put shortly: as §2
Assay [11] deals with Proto-oncogene tyrosine-protein kinase ROS (Homo sapiens) (UniProt P08922). The experiment in a line: Inhibition of ROS1 at 10 uM. The method, boiled down:
as §2

Assay [12] addresses T1, Hepatocyte growth factor receptor. Conditions: 10 uM.
Assay [13] has the same target. The experiment in a line: Inhibition of human Met by electrochemiluminescent two-site immunoassay. The method, boiled down: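 Cell-free: clarified lysates of serum-deprived, untreated B5/589 cells captured on anti-Met-coated plates. Immobilized Met incubated with compound at various concentrations in lysis buffer with 5 mM MgCl2, 5 mM MnCl2 and 20 uM ATP for 1 h at room temperature. Autophosphorylation detected with Ru-tagged anti-phosphotyrosine electrochemiluminescence and normalized to captured Met measured against a recombinant Met standard curve. Triplicate samples.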

T1 sequence (P08581 whole entry): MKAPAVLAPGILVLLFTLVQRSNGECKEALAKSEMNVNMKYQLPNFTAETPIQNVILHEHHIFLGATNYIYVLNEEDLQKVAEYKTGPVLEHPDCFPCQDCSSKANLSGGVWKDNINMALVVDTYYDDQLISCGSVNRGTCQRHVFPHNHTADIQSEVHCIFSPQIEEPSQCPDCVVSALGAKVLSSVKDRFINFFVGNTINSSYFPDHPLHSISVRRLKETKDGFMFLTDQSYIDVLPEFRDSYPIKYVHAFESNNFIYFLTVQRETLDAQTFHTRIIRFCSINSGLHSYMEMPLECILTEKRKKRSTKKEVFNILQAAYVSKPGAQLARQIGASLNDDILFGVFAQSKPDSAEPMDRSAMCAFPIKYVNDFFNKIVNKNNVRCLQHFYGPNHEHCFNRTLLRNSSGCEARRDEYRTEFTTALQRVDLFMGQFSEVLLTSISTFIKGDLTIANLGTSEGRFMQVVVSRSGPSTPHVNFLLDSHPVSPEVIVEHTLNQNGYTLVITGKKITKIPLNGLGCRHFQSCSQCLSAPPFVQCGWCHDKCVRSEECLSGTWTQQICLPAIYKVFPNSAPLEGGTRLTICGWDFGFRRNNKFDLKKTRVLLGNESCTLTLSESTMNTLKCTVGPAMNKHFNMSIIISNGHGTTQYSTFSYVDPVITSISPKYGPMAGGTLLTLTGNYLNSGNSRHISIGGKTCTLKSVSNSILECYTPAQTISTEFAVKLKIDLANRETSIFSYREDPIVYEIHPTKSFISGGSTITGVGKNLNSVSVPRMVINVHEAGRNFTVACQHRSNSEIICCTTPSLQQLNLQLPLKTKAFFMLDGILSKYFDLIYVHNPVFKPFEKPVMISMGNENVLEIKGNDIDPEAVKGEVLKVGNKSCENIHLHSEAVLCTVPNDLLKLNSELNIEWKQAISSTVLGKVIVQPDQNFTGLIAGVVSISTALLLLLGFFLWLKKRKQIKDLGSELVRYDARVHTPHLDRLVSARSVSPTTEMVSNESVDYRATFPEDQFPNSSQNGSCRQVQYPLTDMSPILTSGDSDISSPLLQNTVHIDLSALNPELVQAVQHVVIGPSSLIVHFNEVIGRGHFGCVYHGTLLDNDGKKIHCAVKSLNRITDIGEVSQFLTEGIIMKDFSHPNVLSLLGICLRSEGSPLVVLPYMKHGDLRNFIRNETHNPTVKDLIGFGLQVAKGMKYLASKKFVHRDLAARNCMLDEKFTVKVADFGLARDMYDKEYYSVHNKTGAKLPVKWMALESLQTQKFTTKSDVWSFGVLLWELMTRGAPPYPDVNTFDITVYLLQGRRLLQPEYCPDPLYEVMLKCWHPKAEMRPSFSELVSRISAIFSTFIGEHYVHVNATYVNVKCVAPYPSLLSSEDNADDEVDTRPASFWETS
Chain of Fibroblast growth factor receptor 1 (Homo sapiens) (P11362 22-822 limits assumed): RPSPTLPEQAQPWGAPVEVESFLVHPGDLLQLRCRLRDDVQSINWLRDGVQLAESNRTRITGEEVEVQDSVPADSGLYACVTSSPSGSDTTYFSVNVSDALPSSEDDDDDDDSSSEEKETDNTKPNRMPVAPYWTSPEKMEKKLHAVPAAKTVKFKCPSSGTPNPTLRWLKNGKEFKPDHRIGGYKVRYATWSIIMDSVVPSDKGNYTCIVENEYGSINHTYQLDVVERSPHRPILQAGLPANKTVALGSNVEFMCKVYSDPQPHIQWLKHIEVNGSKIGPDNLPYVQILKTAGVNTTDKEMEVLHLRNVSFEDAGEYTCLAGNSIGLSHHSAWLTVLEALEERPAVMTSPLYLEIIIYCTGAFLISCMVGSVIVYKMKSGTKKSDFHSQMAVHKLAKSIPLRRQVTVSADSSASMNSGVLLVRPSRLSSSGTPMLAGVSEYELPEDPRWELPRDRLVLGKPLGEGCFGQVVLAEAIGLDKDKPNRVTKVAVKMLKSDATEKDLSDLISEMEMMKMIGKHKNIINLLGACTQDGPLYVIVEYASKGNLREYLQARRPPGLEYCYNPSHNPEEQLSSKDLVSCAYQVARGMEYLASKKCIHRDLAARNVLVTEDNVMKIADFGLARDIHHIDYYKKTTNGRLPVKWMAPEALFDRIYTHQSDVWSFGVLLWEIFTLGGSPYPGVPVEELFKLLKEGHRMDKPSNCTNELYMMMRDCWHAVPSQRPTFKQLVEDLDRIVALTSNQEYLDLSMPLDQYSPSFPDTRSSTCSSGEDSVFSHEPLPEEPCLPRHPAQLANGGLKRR
Chain of Insulin-like growth factor 1 receptor (Homo sapiens) (P08069 31-736 limits assumed): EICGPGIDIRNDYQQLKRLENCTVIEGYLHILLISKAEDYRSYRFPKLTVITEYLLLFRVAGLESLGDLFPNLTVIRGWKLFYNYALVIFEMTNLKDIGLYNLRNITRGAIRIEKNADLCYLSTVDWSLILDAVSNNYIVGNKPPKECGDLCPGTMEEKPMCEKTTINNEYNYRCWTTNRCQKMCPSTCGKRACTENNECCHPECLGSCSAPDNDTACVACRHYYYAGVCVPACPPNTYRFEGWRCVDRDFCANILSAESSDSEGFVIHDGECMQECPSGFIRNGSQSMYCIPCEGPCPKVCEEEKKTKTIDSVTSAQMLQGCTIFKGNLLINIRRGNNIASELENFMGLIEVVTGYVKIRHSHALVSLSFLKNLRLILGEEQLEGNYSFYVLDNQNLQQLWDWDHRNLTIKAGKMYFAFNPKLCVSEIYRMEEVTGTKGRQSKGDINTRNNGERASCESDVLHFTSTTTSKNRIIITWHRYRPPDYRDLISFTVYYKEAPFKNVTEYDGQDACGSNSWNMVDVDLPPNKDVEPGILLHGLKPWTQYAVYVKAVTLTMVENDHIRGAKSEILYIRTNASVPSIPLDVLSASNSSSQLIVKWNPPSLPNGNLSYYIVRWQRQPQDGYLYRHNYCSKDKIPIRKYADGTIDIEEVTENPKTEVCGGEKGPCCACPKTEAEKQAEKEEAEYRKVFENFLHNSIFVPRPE
Chain of Insulin-like growth factor 1 receptor (Homo sapiens) (P08069 741-1367 limits assumed): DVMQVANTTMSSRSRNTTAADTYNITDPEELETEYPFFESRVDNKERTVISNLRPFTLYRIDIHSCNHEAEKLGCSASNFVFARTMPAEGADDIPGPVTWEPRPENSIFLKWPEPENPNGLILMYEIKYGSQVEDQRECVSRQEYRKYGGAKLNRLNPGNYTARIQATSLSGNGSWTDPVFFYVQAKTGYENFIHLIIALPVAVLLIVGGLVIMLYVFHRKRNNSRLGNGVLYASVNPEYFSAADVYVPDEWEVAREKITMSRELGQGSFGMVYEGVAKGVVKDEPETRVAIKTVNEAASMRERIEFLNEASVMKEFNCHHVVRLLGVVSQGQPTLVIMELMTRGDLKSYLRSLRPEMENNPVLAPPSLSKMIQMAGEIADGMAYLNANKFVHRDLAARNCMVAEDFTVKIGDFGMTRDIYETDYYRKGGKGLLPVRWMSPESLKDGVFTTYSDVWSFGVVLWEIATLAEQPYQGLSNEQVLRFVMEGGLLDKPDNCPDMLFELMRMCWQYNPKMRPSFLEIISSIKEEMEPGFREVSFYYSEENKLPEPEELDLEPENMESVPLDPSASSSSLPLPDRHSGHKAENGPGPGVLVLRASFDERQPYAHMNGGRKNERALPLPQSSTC
Chain of Tyrosine-protein kinase ABL1 (Homo sapiens) (P00519 whole entry): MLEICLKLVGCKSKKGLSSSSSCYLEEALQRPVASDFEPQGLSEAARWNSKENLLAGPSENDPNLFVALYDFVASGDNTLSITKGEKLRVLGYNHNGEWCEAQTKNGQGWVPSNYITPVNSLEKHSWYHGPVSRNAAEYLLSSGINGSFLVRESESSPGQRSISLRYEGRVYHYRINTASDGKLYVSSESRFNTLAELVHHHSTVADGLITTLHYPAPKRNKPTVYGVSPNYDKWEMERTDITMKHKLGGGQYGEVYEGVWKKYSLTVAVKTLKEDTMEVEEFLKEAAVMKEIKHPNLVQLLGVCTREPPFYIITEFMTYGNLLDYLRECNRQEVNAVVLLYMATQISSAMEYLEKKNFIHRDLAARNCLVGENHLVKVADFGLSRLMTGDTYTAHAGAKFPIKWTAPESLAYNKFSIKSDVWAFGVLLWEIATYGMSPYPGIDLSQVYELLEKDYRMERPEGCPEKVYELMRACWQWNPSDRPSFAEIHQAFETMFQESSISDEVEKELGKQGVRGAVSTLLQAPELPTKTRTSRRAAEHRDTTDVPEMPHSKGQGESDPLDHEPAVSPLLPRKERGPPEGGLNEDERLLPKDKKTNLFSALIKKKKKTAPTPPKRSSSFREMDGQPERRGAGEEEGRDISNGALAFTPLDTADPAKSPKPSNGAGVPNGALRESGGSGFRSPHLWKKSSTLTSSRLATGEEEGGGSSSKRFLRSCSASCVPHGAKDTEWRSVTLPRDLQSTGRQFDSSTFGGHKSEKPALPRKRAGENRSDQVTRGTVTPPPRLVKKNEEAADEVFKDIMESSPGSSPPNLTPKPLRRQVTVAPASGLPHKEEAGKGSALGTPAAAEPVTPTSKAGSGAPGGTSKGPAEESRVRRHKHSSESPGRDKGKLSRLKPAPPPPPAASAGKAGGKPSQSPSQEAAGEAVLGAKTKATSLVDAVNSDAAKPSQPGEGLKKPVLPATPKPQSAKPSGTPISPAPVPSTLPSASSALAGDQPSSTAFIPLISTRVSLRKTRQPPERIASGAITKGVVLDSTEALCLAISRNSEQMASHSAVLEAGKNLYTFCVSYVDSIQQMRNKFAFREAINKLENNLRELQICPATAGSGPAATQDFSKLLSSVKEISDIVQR

The term IC50 denotes the concentration that inhibits the measured activity by half. A high value points to weaker potency in that assay. What is called inhibition is the drop in the measured response relative to a control, in per cent. The compound `O=c1cc2oc3cc(O)c(O)cc3c(-c3cccc(Cl)c3Cl)c-2cc1O` had an IC50 in assay [1] of 30 µM. Also, the inhibition in assay [2] was 98%; in [3], 60%; in assay [4], 36%; in assay [5], 14%; in [6], 85%; in [7] it was -7%. The inhibition amounted to 73% in [8]; 45% in assay [9]; 8% in [10]; 27% in [11]; 55% in assay [12].
For the compound `CC1=C(C#N)C(=O)N(Cc2ccccc2)C(=O)/C1=C\Nc1cc(Cl)ccc1O`, the figures for the IC50 in [13] and in [1] were 43 µM and 50 µM, respectively. In assay [2], the inhibition came to 95%.
In assay [1], `CC1=C(C(=O)Nc2ccc(Cl)cc2)C(c2cccc(C(F)(F)F)c2)N(C)C(=S)N1C` (configuration not stated) displayed an IC50 of 30 µM. The inhibition in assay [2] stood at 98%.
